Legend:
Egl nine homolog 1 = Egl nine homolog 1 (Homo sapiens, UniProt Q9GZT9); assay: Inhibition of recombinant human PHD2 (181 to 426 residues) using DLDLEMLAPYIPMDDDFQL peptide as substrate preincubated for 15 mins followed by substrate addition and measured after 15 mins by Q-TOF mass spectrometric analysis
Procedure, shortened: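 Catalytic domain tPHD2 181–426 at 150 nM final in 50 mM Tris.Cl pH 7.5, 50 mM NaCl, with 0.5% DMSO. Substrate is CODD peptide (C-terminal amide). Enzyme equilibrated with compound for 15 min, then substrate with 2-oxoglutarate added and reacted for 15 min. Hydroxylated product measured by C4 SPE-MS. 11-point 3-fold titrations, normalised to no-enzyme control, IC50 by non-linear regression.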

SH-SY5Y [1] = assay: Neuroprotective activity against H2O2-induced oxidative stress in human SH-SY5Y cells assessed as reduction in rate of cell death pretreated for 2 hrs followed by H2O2 challenge by phase contrast microscopic analysis; assay type: functional, cell-based
Procedure, shortened: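 SH-SY5Y cells pretreated with compound for 2 h (3–10 or 10–50 µM), then given 50 µM H2O2. Dead cells counted manually on phase-contrast images. Mean ± SEM from 4 separate cultures, one-way ANOVA with Dunnett's test.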

SH-SY5Y [2] = assay: Cytotoxicity against human SH-SY5Y cells assessed as reduction in cell viability upto 100 uM incubated for 24 hrs by MTT assay; assay type: cell-based
Procedure, shortened: (§1)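 SH-SY5Y neuroblastoma cells, undifferentiated, grown in DMEM/F12 (43.5% each) with 10% FBS, pyruvate and glutaMAX at 37 C, 5% CO2. Cells harvested at 85–95% confluence and seeded for MTT, treated over 1–100 µM. MTT (0.1 mg/mL) added for 3 h at 37 C. Formazan dissolved in DMSO and read at 570 nm. Normalised to MEM vehicle (100%) and 0.25% triton X-100 (0%) controls.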

SH-SY5Y [3] = assay: Cytotoxicity against human SH-SY5Y cells assessed as reduction in cell viability at 100 uM incubated for 24 hrs by MTT assay; assay type: cell-based; procedure, shortened: as §1

Egl nine homolog 1, sequence (Q9GZT9 whole entry, the tested form may be a part): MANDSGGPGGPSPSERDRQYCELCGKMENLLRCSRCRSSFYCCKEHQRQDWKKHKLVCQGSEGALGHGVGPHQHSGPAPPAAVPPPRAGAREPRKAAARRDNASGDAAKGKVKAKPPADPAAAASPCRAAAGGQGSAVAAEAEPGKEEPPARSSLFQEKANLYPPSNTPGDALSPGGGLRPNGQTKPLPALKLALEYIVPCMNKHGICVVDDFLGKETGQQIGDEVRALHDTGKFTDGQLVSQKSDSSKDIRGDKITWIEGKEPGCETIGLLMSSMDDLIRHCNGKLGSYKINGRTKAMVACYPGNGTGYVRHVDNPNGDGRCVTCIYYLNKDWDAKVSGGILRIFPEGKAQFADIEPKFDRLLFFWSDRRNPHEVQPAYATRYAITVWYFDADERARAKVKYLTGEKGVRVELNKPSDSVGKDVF

SMILES | IC50 (Egl nine homolog 1) [µM] | other results
O=C(Nc1ccccc1-c1nc2ccccc2c(=O)o1)C(F)(F)F | > 100 | –
Cc1cc(NC(=O)c2nn(C)c(C)c2[N+](=O)[O-])no1 | > 100 | –
Cn1nc(C(=O)Nc2ccccc2Cl)cc1C(=O)O | > 100 | –
CC(C)c1nc2cc(NC(=O)CCn3cnnn3)ccc2n1C | > 100 | –
O=C1c2ccc3c4c(ccc(c24)C(=O)N1NC(=O)C(F)(F)F)CC3 | > 100 | –
CSCCC(CO)NC(=O)Cn1nc(-n2nc(C)cc2C)ccc1=O (stereo unspecified) | > 100 | –
C=CCN(CC=C)Cc1c(C)nc2ccccc2c1O | > 100 | –
O=C(O)c1cccc(NS(=O)(=O)c2cccc3cccnc23)c1 | > 100 | –

Continued, in another order:

IC50 (Egl nine homolog 1) [µM] | SMILES | other results
> 100 | Cc1c(Br)c(C(=O)Nc2ccc(Cl)cc2C(F)(F)F)nn1C | –
> 100 | COCc1cc(O)nc(Nc2nc(C)c3ccc(C)cc3n2)n1 | –
4.09 | Cc1nc(Sc2ncccc2C(=O)O)n[nH]1 | Activity (SH-SY5Y [1]): Dose-Dependent Effect; Activity (SH-SY5Y [2]): Non-Toxic
> 100 | COc1cccc(NC(=O)COc2ccccc2P(=O)(O)O)c1 | –
> 100 | O=S(=O)(Nc1cc(C(F)(F)F)ccc1Cl)c1cccc2cccnc12 | –
> 100 | O=C(CCn1cnnn1)N1CCC(O)(c2cccc(C(F)(F)F)c2)CC1 | –
> 100 | O=C(O)CCCN1C(=O)[C@@H]2[C@H](C1=O)[C@H]1C=C[C@@H]2C1 | –
26 | Cc1ccc(-n2nc3c(SCC(=O)O)nnc(C)c3c2C)cc1 | Activity (SH-SY5Y [3]): Toxic; Activity (SH-SY5Y [1]): Dose-Dependent Effect
77.7 | COC(=O)c1c(NC(=O)C2C(C(=O)O)[C@@H]3C=C[C@H]2CC3)sc(C)c1C (stereo partly specified) | –

— ChEMBL document CHEMBL4819086, “Discovery of neuroprotective agents that inhibit human prolyl hydroxylase PHD2” (Bioorg Med Chem, 2021)
